# Assay results taken from ChEMBL document CHEMBL5058577, “EUbOPEN Chemogenomics Library 2 (Multiplex)” (2022).
# Tested on: U2OS
# Test: Multiplex assay against U2OS
# Assay type: toxicity, cell-based
# Conditions: human
# Summary of the method: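 With compound added, live cells were imaged on a CQ1 microscope at 37°C and 5% CO2; staining with Hoechst33342, BioTracker Green Microtubule Cytoskeleton Dye, MitoTracker Red and Annexin V Alexa Fluor 680 had been done at seeding. The CellPathfinder machine-learning gating scheme split cells into Hoechst high-intensity objects or normal cells, normal cells into healthy, pyknosed or fragmented nuclei, and pyknosed cells into mitotic or apoptotic. The tubulin, mitochondrial-mass and membrane-permeability phenotypes are per cents of healthy-nucleus cells.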
# [1] = 12 h, 1 µM, compound concentration 1 uM, replicate 1
# [2] = 12 h, 1 µM, compound concentration 1 uM, replicate 2
# [3] = 12 h, 10 µM, compound concentration 10 uM, replicate 1
# [4] = 12 h, 10 µM, compound concentration 10 uM, replicate 2
# [5] = 24 h, 1 µM, compound concentration 1 uM, replicate 1
# [6] = 24 h, 1 µM, compound concentration 1 uM, replicate 2
# [7] = 24 h, 10 µM, compound concentration 10 uM, replicate 1
# [8] = 24 h, 10 µM, compound concentration 10 uM, replicate 2
# [9] = 48 h, 1 µM, compound concentration 1 uM, replicate 1
# [10] = 48 h, 1 µM, compound concentration 1 uM, replicate 2
# [11] = 48 h, 10 µM, compound concentration 10 uM, replicate 1
# [12] = 48 h, 10 µM, compound concentration 10 uM, replicate 2
compound,measurement,setting,value
CCCCCCNC(=O)Nc1ccc(S(=O)(=O)Nc2ccc(CCNC[C@H](O)COc3ccc(O)cc3)cc2)cc1 [L-755507],Population Apoptotic (%),[1],86%
same,Population Fragmented Nuclei (%),[1],22%
same,Population Healthy Nuclei (%),[1],67%
same,Population Hoechst High Intensity Objects (%),[1],4%
same,Population Membrane Permeable-Phenotype (%),[1],4%
same,Population Mitochondria Different-Phenotype (%),[1],4%
same,Population Mitotic Cells (%),[1],13%
same,Population Normal (%),[1],95%
same,Population Pyknosed Nuclei (%),[1],9%
same,Population Tubulin-Different-Phenotype (%),[1],4%
same,Total Cell Count,[1],231
same,Population Apoptotic (%),[2],100%
same,Population Fragmented Nuclei (%),[2],18%
same,Population Healthy Nuclei (%),[2],75%
same,Population Hoechst High Intensity Objects (%),[2],0%
same,Population Membrane Permeable-Phenotype (%),[2],10%
same,Population Mitochondria Different-Phenotype (%),[2],1%
same,Population Mitotic Cells (%),[2],0%
same,Population Normal (%),[2],99%
same,Population Pyknosed Nuclei (%),[2],5%
same,Population Tubulin-Different-Phenotype (%),[2],5%
same,Total Cell Count,[2],120
same,Population Apoptotic (%),[3],60%
same,Population Fragmented Nuclei (%),[3],31%
same,Population Healthy Nuclei (%),[3],59%
same,Population Hoechst High Intensity Objects (%),[3],3%
same,Population Membrane Permeable-Phenotype (%),[3],13%
same,Population Mitochondria Different-Phenotype (%),[3],11%
same,Population Mitotic Cells (%),[3],40%
same,Population Normal (%),[3],96%
same,Population Pyknosed Nuclei (%),[3],9%
same,Population Tubulin-Different-Phenotype (%),[3],10%
same,Total Cell Count,[3],282
same,Population Apoptotic (%),[4],72%
same,Population Fragmented Nuclei (%),[4],19%
same,Population Healthy Nuclei (%),[4],72%
same,Population Hoechst High Intensity Objects (%),[4],2%
same,Population Membrane Permeable-Phenotype (%),[4],19%
same,Population Mitochondria Different-Phenotype (%),[4],15%
same,Population Mitotic Cells (%),[4],27%
same,Population Normal (%),[4],97%
same,Population Pyknosed Nuclei (%),[4],8%
same,Population Tubulin-Different-Phenotype (%),[4],15%
same,Total Cell Count,[4],140
same,Population Apoptotic (%),[5],83%
same,Population Fragmented Nuclei (%),[5],22%
same,Population Healthy Nuclei (%),[5],66%
same,Population Hoechst High Intensity Objects (%),[5],4%
same,Population Membrane Permeable-Phenotype (%),[5],5%
same,Population Mitochondria Different-Phenotype (%),[5],5%
same,Population Mitotic Cells (%),[5],16%
same,Population Normal (%),[5],95%
same,Population Pyknosed Nuclei (%),[5],11%
same,Population Tubulin-Different-Phenotype (%),[5],3%
same,Total Cell Count,[5],285
same,Population Apoptotic (%),[6],92%
same,Population Fragmented Nuclei (%),[6],23%
same,Population Healthy Nuclei (%),[6],67%
same,Population Hoechst High Intensity Objects (%),[6],2%
same,Population Membrane Permeable-Phenotype (%),[6],11%
same,Population Mitochondria Different-Phenotype (%),[6],1%
same,Population Mitotic Cells (%),[6],7%
same,Population Normal (%),[6],97%
same,Population Pyknosed Nuclei (%),[6],9%
same,Population Tubulin-Different-Phenotype (%),[6],5%
same,Total Cell Count,[6],143
same,Population Apoptotic (%),[7],85%
same,Population Fragmented Nuclei (%),[7],25%
same,Population Healthy Nuclei (%),[7],65%
same,Population Hoechst High Intensity Objects (%),[7],2%
same,Population Membrane Permeable-Phenotype (%),[7],7%
same,Population Mitochondria Different-Phenotype (%),[7],4%
same,Population Mitotic Cells (%),[7],14%
same,Population Normal (%),[7],97%
same,Population Pyknosed Nuclei (%),[7],9%
same,Population Tubulin-Different-Phenotype (%),[7],3%
same,Total Cell Count,[7],307
same,Population Apoptotic (%),[8],88%
same,Population Fragmented Nuclei (%),[8],14%
same,Population Healthy Nuclei (%),[8],79%
same,Population Membrane Permeable-Phenotype (%),[8],9%
same,Population Mitochondria Different-Phenotype (%),[8],5%
same,Population Mitotic Cells (%),[8],11%
same,Population Pyknosed Nuclei (%),[8],6%
same,Population Tubulin-Different-Phenotype (%),[8],6%
same,Total Cell Count,[8],149
same,Population Apoptotic (%),[9],78%
same,Population Fragmented Nuclei (%),[9],14%
same,Population Healthy Nuclei (%),[9],74%
same,Population Hoechst High Intensity Objects (%),[9],1%
same,Population Membrane Permeable-Phenotype (%),[9],6%
same,Population Mitochondria Different-Phenotype (%),[9],3%
same,Population Mitotic Cells (%),[9],21%
same,Population Normal (%),[9],98%
same,Population Pyknosed Nuclei (%),[9],11%
same,Population Tubulin-Different-Phenotype (%),[9],3%
same,Total Cell Count,[9],422
same,Population Apoptotic (%),[10],91%
same,Population Fragmented Nuclei (%),[10],26%
same,Population Healthy Nuclei (%),[10],61%
same,Population Hoechst High Intensity Objects (%),[10],4%
same,Population Membrane Permeable-Phenotype (%),[10],12%
same,Population Mitochondria Different-Phenotype (%),[10],5%
same,Population Mitotic Cells (%),[10],8%
same,Population Normal (%),[10],95%
same,Population Pyknosed Nuclei (%),[10],12%
same,Population Tubulin-Different-Phenotype (%),[10],6%
same,Total Cell Count,[10],188
same,Population Apoptotic (%),[11],80%
same,Population Fragmented Nuclei (%),[11],19%
same,Population Healthy Nuclei (%),[11],70%
same,Population Hoechst High Intensity Objects (%),[11],2%
same,Population Membrane Permeable-Phenotype (%),[11],7%
same,Population Mitochondria Different-Phenotype (%),[11],2%
same,Population Mitotic Cells (%),[11],20%
same,Population Normal (%),[11],97%
same,Population Pyknosed Nuclei (%),[11],9%
same,Population Tubulin-Different-Phenotype (%),[11],4%
same,Total Cell Count,[11],419
same,Population Apoptotic (%),[12],94%
same,Population Fragmented Nuclei (%),[12],13%
same,Population Healthy Nuclei (%),[12],78%
same,Population Hoechst High Intensity Objects (%),[12],1%
same,Population Mitochondria Different-Phenotype (%),[12],3%
same,Population Mitotic Cells (%),[12],5%
same,Population Normal (%),[12],98%
same,Population Pyknosed Nuclei (%),[12],7%
same,Population Tubulin-Different-Phenotype (%),[12],6%
same,Total Cell Count,[12],242
CN1CCN2c3ccccc3Cc3ccccc3C2C1.Cl (configuration not stated) [MIANSERIN HYDROCHLORIDE],Population Apoptotic (%),[1],91%
same,Population Fragmented Nuclei (%),[1],35%
same,Population Healthy Nuclei (%),[1],56%
same,Population Hoechst High Intensity Objects (%),[1],3%
same,Population Membrane Permeable-Phenotype (%),[1],7%
same,Population Mitochondria Different-Phenotype (%),[1],4%
same,Population Mitotic Cells (%),[1],8%
same,Population Normal (%),[1],96%
same,Population Pyknosed Nuclei (%),[1],7%
same,Population Tubulin-Different-Phenotype (%),[1],5%
same,Total Cell Count,[1],162
same,Population Apoptotic (%),[2],83%
same,Population Fragmented Nuclei (%),[2],16%
same,Population Healthy Nuclei (%),[2],77%
same,Population Hoechst High Intensity Objects (%),[2],1%
same,Population Membrane Permeable-Phenotype (%),[2],3%
same,Population Mitochondria Different-Phenotype (%),[2],3%
same,Population Mitotic Cells (%),[2],16%
same,Population Normal (%),[2],98%
same,Population Pyknosed Nuclei (%),[2],5%
same,Population Tubulin-Different-Phenotype (%),[2],2%
same,Total Cell Count,[2],109
same,Population Apoptotic (%),[3],78%
same,Population Fragmented Nuclei (%),[3],23%
same,Population Healthy Nuclei (%),[3],68%
same,Population Hoechst High Intensity Objects (%),[3],2%
same,Population Membrane Permeable-Phenotype (%),[3],7%
same,Population Mitochondria Different-Phenotype (%),[3],3%
same,Population Mitotic Cells (%),[3],21%
same,Population Normal (%),[3],97%
same,Population Pyknosed Nuclei (%),[3],8%
same,Population Tubulin-Different-Phenotype (%),[3],4%
same,Total Cell Count,[3],277
same,Population Apoptotic (%),[4],86%
same,Population Fragmented Nuclei (%),[4],12%
same,Population Healthy Nuclei (%),[4],77%
same,Population Hoechst High Intensity Objects (%),[4],1%
same,Population Membrane Permeable-Phenotype (%),[4],1%
same,Population Mitochondria Different-Phenotype (%),[4],2%
same,Population Mitotic Cells (%),[4],13%
same,Population Normal (%),[4],98%
same,Population Pyknosed Nuclei (%),[4],10%
same,Population Tubulin-Different-Phenotype (%),[4],0%
same,Total Cell Count,[4],152
same,Population Apoptotic (%),[5],88%
same,Population Fragmented Nuclei (%),[5],34%
same,Population Healthy Nuclei (%),[5],56%
same,Population Hoechst High Intensity Objects (%),[5],1%
same,Population Membrane Permeable-Phenotype (%),[5],6%
same,Population Mitochondria Different-Phenotype (%),[5],1%
same,Population Mitotic Cells (%),[5],11%
same,Population Normal (%),[5],98%
same,Population Pyknosed Nuclei (%),[5],8%
same,Population Tubulin-Different-Phenotype (%),[5],4%
same,Total Cell Count,[5],197
same,Population Apoptotic (%),[6],75%
same,Population Fragmented Nuclei (%),[6],23%
same,Population Healthy Nuclei (%),[6],70%
same,Population Hoechst High Intensity Objects (%),[6],2%
same,Population Membrane Permeable-Phenotype (%),[6],4%
same,Population Mitochondria Different-Phenotype (%),[6],3%
same,Population Mitotic Cells (%),[6],25%
same,Population Normal (%),[6],97%
same,Population Pyknosed Nuclei (%),[6],5%
same,Population Tubulin-Different-Phenotype (%),[6],3%
same,Total Cell Count,[6],142
same,Population Apoptotic (%),[7],69%
same,Population Fragmented Nuclei (%),[7],21%
same,Population Healthy Nuclei (%),[7],68%
same,Population Hoechst High Intensity Objects (%),[7],1%
same,Population Membrane Permeable-Phenotype (%),[7],9%
same,Population Mitochondria Different-Phenotype (%),[7],2%
same,Population Mitotic Cells (%),[7],30%
same,Population Normal (%),[7],98%
same,Population Pyknosed Nuclei (%),[7],10%
same,Population Tubulin-Different-Phenotype (%),[7],2%
same,Total Cell Count,[7],319
same,Population Apoptotic (%),[8],93%
same,Population Fragmented Nuclei (%),[8],13%
same,Population Healthy Nuclei (%),[8],77%
same,Population Hoechst High Intensity Objects (%),[8],2%
same,Population Membrane Permeable-Phenotype (%),[8],7%
same,Population Mitochondria Different-Phenotype (%),[8],3%
same,Population Mitotic Cells (%),[8],6%
same,Population Normal (%),[8],97%
same,Population Pyknosed Nuclei (%),[8],8%
same,Total Cell Count,[8],183
same,Population Apoptotic (%),[9],78%
same,Population Fragmented Nuclei (%),[9],28%
same,Population Healthy Nuclei (%),[9],65%
same,Population Hoechst High Intensity Objects (%),[9],2%
same,Population Membrane Permeable-Phenotype (%),[9],5%
same,Population Mitochondria Different-Phenotype (%),[9],2%
same,Population Mitotic Cells (%),[9],21%
same,Population Normal (%),[9],97%
same,Population Pyknosed Nuclei (%),[9],5%
same,Population Tubulin-Different-Phenotype (%),[9],4%
same,Total Cell Count,[9],269
same,Population Fragmented Nuclei (%),[10],19%
same,Population Healthy Nuclei (%),[10],71%
same,Population Hoechst High Intensity Objects (%),[10],1%
same,Population Membrane Permeable-Phenotype (%),[10],4%
same,Population Mitochondria Different-Phenotype (%),[10],3%
same,Population Normal (%),[10],98%
same,Population Pyknosed Nuclei (%),[10],9%
same,Population Tubulin-Different-Phenotype (%),[10],2%
same,Total Cell Count,[10],206
same,Population Apoptotic (%),[11],91%
same,Population Fragmented Nuclei (%),[11],18%
same,Population Healthy Nuclei (%),[11],71%
same,Population Hoechst High Intensity Objects (%),[11],4%
same,Population Membrane Permeable-Phenotype (%),[11],4%
same,Population Mitochondria Different-Phenotype (%),[11],2%
same,Population Mitotic Cells (%),[11],8%
same,Population Normal (%),[11],95%
same,Population Pyknosed Nuclei (%),[11],9%
same,Population Tubulin-Different-Phenotype (%),[11],1%
same,Total Cell Count,[11],397
same,Population Apoptotic (%),[12],87%
same,Population Fragmented Nuclei (%),[12],15%
same,Population Healthy Nuclei (%),[12],73%
same,Population Hoechst High Intensity Objects (%),[12],2%
same,Population Mitochondria Different-Phenotype (%),[12],3%
same,Population Mitotic Cells (%),[12],12%
same,Population Normal (%),[12],97%
same,Population Pyknosed Nuclei (%),[12],11%
same,Population Tubulin-Different-Phenotype (%),[12],2%
same,Total Cell Count,[12],285
